The text below walks through data of ChEMBL document CHEMBL1777718, “Synthesis and cytotoxicity of 17a-aza-D-homo-androster-17-one derivatives” (Bioorg Med Chem Lett, 2011).

A short description of assay [1]: Cytotoxicity against human SMMC-7404 cells assessed as reduction in optical density by MTT assay relative to control. The assay is classed as functional, cell-based. In outline:
(§1)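 MTT assay read as optical density. IC50 is the concentration that cut optical density of treated cells by 50% relative to untreated cells. Values are means of three independent determinations.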

The test system of assay [2] is HeLa. Briefly: Cytotoxicity against human HeLa cells assessed as reduction in optical density by MTT assay relative to control. The assay is classed as functional, cell-based. In a few lines:
as §1

`C[C@]12CC/C(=N/O)C=C1/C(=N\O)C[C@@H]1[C@@H]2CC[C@]2(C)NC(=O)CC[C@@H]12`: the IC50 in assay [1] is more than 200 µM; in assay [2] it was 15.1 µM.
In the same order, the values of `C[C@]12CCC(=O)C=C1C(=O)C[C@@H]1[C@@H]2CC[C@]2(C)NC(=O)CC[C@@H]12` are more than 200 µM and 102 µM.
For `C[C@]12CCC(O)C=C1C(O)C[C@@H]1[C@@H]2CC[C@]2(C)NC(=O)CC[C@@H]12` (stereo partly drawn) the same measures were more than 200 µM and 18.8 µM.
For `C[C@]12CC/C(=N\NC(N)=S)C=C1/C(=N\NC(N)=S)C[C@@H]1[C@@H]2CC[C@]2(C)NC(=O)CC[C@@H]12` the same measures were 80.5 µM and 28.8 µM.
Consider `C[C@]12CC[C@H](O)CC1=CC[C@@H]1[C@@H]2CC[C@]2(C)NC(=O)CC[C@@H]12`, for which the IC50 in assay [1] was more than 200 µM; in assay [2], 65.9 µM.
As to `C[C@]12CCC(O)CC1C(O)C[C@@H]1[C@@H]2CC[C@]2(C)NC(=O)CC[C@@H]12` (stereo partly drawn), the IC50 in assay [1] stood at 124 µM; in assay [2], 14 µM.
On to `C[C@]12CC/C(=N/O)CC1/C(=N\O)C[C@@H]1[C@@H]2CC[C@]2(C)NC(=O)CC[C@@H]12` (stereo partly drawn), for which the IC50 in assay [1] came out at 184 µM; in assay [2], 75.7 µM.
On to `CC(=O)O[C@H]1CC[C@@]2(C)C(=CC[C@@H]3[C@@H]2CC[C@]2(C)NC(=O)CC[C@@H]32)C1`, for which the IC50 is more than 200 µM in assay [1] and 37.6 µM in assay [2].
In the same order, the values of `C[C@]12CCC(=O)CC1C(=O)C[C@@H]1[C@@H]2CC[C@]2(C)NC(=O)CC[C@@H]12` (stereo partly drawn) are 60.8 µM and 53.6 µM.
